Compound activity from PubChem.
Hits are enriched below; roughly 3.5% of the tested compounds scored in any of these assays.
MrgX1 antagonist: antagonists of human MrgX1 receptor; Q96LB2; MRGX1-HEK293 calcium flux, Fluo-4, BAM8-22 antagonism; active compounds read low; B-score at 10 µM; actives 1.3% (n = 310,000); AID 588676;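 active = calcium-response B-score plate-corrected more than 3 library SD below zero, starting fluorescence within 5 deviations, no agonist response on first addition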;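 also: peak minus trough fluorescence over baseline after final BAM8-22 challenge near maximal dose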
Target sequence (Q96LB2 whole entry, looked up): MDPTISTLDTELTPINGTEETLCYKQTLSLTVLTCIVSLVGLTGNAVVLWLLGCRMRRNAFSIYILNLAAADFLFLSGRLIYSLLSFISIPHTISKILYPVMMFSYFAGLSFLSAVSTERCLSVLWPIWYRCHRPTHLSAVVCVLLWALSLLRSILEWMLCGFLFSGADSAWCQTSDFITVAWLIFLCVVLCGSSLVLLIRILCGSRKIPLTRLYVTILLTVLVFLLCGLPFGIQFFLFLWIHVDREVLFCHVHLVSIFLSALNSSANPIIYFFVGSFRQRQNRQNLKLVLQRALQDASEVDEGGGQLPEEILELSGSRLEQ
RGS4 inh: inhibitors of human RGS4; P49798; HEK293 M3R/RGS4 inducible, Fluo-4 calcium flux; active compounds read high; triggered by carbachol at its EC20; B-score at 10 µM; actives 0.45% (n = 310,000); AID 463165;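 active = B-score, a plate-corrected calcium signal, over three deviations above library mean, with baseline fluorescence within five deviations of library mean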;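 also: RGS4 expression induced by doxycycline in cells with stable M3 receptor; B-score is computed from the integrated fluorescence ratio over baseline after carbachol; higher B-score means a larger calcium signal and so more RGS4 inhibition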
Target sequence (P49798 whole entry, looked up): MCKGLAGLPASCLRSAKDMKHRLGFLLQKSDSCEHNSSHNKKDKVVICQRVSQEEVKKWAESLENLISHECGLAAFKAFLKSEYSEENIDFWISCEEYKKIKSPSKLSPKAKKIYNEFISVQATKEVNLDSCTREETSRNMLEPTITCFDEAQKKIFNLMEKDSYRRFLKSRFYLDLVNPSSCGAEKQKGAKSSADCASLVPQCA
MrgX1 allo act: allosterically activates human MrgX1 receptor signaling; Q96LB2; MrgX1-HEK293, Fluo-4 calcium flux, FDSS; active compounds read high; B-score at 10 µM; actives 0.63% (n = 310,000); AID 588675;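 active = plate-corrected calcium response at least 3 library SD above typical, normal starting fluorescence, not activating the receptor alone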;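 also: compound read alongside a low EC10 to EC30 dose of BAM8-22 agonist; peak minus trough fluorescence over baseline measured at the second addition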
RGS4 pot: potentiators or activators of RGS4; actives 0.92% (n = 310,000); B-score at 10 µM; HEK293 M3R/inducible RGS4, carbachol calcium flux Fluo4; active compounds read low;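 active = B-score of the integrated calcium signal more than 4 SD below the library mean, with starting fluorescence not abnormally high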;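 also: negative B-score means reduced calcium response which marks RGS4 activation or potentiation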
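System – HEK293 FlpIn-TREx cells, stable M3R, doxycycline-inducible RGS4 · Reagent – ECmax carbachol challenge · Times – compound preincubation 20 min at room temperature before agonist · Technique – Fluo4 fluorescence kinetic imaging of calcium · Measure – B score of integrated Fluo4 ratio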
MrgX1 ag: human MrgX1 receptor agonism, primary screen | actives 0.44% (n = 310,000) | MrgX1-HEK293 cells, Fluo-4 calcium fluorescence, agonist mode; active compounds read high | AID 588627 | B-score at 10 µM;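 active = calcium response B-score plate-corrected fluorescence ratio at least 3 library SD, with starting fluorescence B-score inside 5 SD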
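Material – MrgX1-expressing HEK293 cells · Input – 15,000 cells seeded per well · Dosing – compound as first of three additions · Times – overnight seeding, then 1 h dark dye loading · Measured by – kinetic Fluo-4 NW fluorescence of intracellular calcium · Read-out – B-scored fluorescence response ratio · Benchmarks – positive and negative control wells on each plate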
Hits are given with their value; 0 = inactive.

SMILES	MrgX1 antagonist	RGS4 inh	MrgX1 allo act	RGS4 pot	MrgX1 ag
CCOC(=O)C1=C(C)N=c2s/c(=C\c3ccc(C(=O)O)cc3)c(=O)n2C1c1ccc(F)cc1 (centres undefined)	-4.81	0	0	-7.41	0
O=C(Nc1ccc2c(c1)OCCO2)c1cc(-c2ccccn2)nc2ccc(Br)cc12	0	0	0	0	0
CCN(CC)N=Nc1ccc(C(=O)O)cc1	-5.52	0	0	0	0
COc1ccc(-c2cc(=O)c3c(O)c(OC)c(O)cc3o2)cc1	0	0	0	0	0
COc1ccccc1-c1cn[nH]c1-c1ccc(OCC(=O)NN)cc1O	0	0	0	0	0
O=C(Nc1ncc2c(n1)-c1ccccc1CC2)c1cccc(Cl)c1	0	0	0	0	0
CC(C)(C)NC(=S)N/N=C\c1ccc(-c2ccc([N+](=O)[O-])cc2)o1	0	0	0	0	28
CCOC(=O)CSc1nc2ccc(NC(=O)CSc3nnnn3Cc3ccccc3)cc2s1	0	0	6.9	0	0
CCC(C)(C)c1ccc(OCCCC[n+]2cccc(C)c2C)c(C(C)(C)CC)c1	-5.3	0	0	0	0
CS(=O)(=O)N(CC(=O)N1CCN(c2cccc(Cl)c2)CC1)C1CCCCC1	0	0	0	0	0
Cc1nn(C)c(C)c1S(=O)(=O)N(CC(=O)NCCCN1CC(C)CC(C)C1)c1ccc(C(C)C)cc1 (centres undefined)	0	0	0	0	0
Fc1ccc2[nH]c3c(N4CCN(C5CCCCC5)CC4)ncnc3c2c1	0	0	0	-7.62	0
COc1cc2c(cc1OC)-c1cc(NC3CCCCCC3)nc(=O)n1CC2	-6.2	0	0	0	0
CN(c1cccc(NC(=O)Nc2cccc(Cl)c2)c1)S(C)(=O)=O	-5.23	0	0	0	0
O=C1/C(=C/c2ccc(F)cc2)SC(=S)N1Nc1ncc(C(F)(F)F)cc1Cl	0	0	0	-10	0
O=C(COc1ccc(Cl)cc1Cl)Nc1ccc(CN2CCCCC2)cc1	0	0	0	-7.14	0
Cc1cc([N+](=O)[O-])nn1CC(=O)NCc1ccco1	0	0	0	0	0
O=C(O)c1cccc(NC(=S)NC(NC(=O)c2cccc([N+](=O)[O-])c2)C(Cl)(Cl)Cl)c1 (centres undefined)	0	0	0	0	0
COc1cccc(N2CCN(S(=O)(=O)c3ccc4c(c3)N(C(C)=O)CCO4)CC2)c1	0	0	0	0	0
N#C/C(=C\c1cccc(O)c1)C(=O)Nc1ccc2c(c1)OCCO2	0	0	17	0	0
CC(SCc1ccccc1)C(=O)Nc1ccccc1-c1ccccc1 (centres undefined)	0	0	12	0	0
Cc1nn(-c2ccccc2)c(C)c1NC(=O)COC(=O)c1cc(Br)ccc1O	0	0	0	-7.15	0
Cc1c(-n2cc(C(=O)c3cc(F)ccc3O)cc(C#N)c2=O)c(=O)n(-c2ccccc2)n1C	0	0	6.7	0	0
CC1(C)CC(=O)C(C=Nc2ccccc2Sc2ccccc2)=C(O)C1	0	0	0	-8.8	0
COc1ccc(N2CCN(C(=O)c3ccccc3Br)CC2)c([N+](=O)[O-])c1	0	0	0	0	0
SMILES	MrgX1 antagonist	RGS4 inh	MrgX1 allo act	RGS4 pot	MrgX1 ag
CCN=c1scc(-c2ccc3c(c2)NC(=O)CO3)n1N=C1CCCC1	0	0	0	0	0
COc1ccc(C2=CC(c3ccc(C)cc3)n3nnnc3N2)cc1 (centres undefined)	0	0	0	0	0
CCOC(=O)c1ccc(NC(=S)N2CCCC(C(=O)N3CCCC3)C2)cc1 (centres undefined)	0	0	0	0	0
CCn1c(C)nc2cc(C(=O)NNC(=O)CCC3CCCCC3)ccc21	0	0	0	0	0
CC(=O)N1CCN(c2ccc(C(N)=O)cc2[N+](=O)[O-])CC1	0	0	0	0	0
CCN(CC)c1ccc(CNc2ccc3c(c2)ncn3CC)cc1	0	0	0	0	0
Cc1cccc(-c2oc3ccccc3c2-c2ccc3c(c2)OCO3)c1	-6	0	0	0	0
O=C(CC(=O)c1ccccc1)Nc1ccccn1	0	0	0	0	0
C[C@@H](CSc1ccccc1)CN1CC[C@H](NC(=O)OCc2ccccc2)CCC1=O	0	0	0	0	0
COc1cc(C(=O)Nc2cnc(NC(=O)C(C)C)cc2C)cc(OC)c1OC	-5.68	0	0	0	0
CC(=O)c1ccc(OCCOc2ccc(Cl)c3cccnc23)cc1	0	0	0	0	0
O=c1c(-c2ccc3c(c2)OCCO3)coc2cc(O)cc(O)c12	0	0	0	0	0
Cc1cccc(NC(=S)NNC(=O)COc2ccc(Cl)cc2Cl)c1	0	0	10	0	0
Cc1c(C(=O)N2CCCCC2CCN2CCCC2=O)oc2c(F)cccc12 (centres undefined)	0	0	0	0	0
COC(=O)N/N=C/c1c(C)c(C(=O)c2ccc(F)cc2)n2ccccc12	0	0	0	0	0
COc1ccc(/C=C2/SC(=S)N(NS(=O)(=O)c3ccc(C)cc3)C2=O)cc1	-5.2	0	0	-8.4	0
CCOc1ccc(CNC(=O)CCC(=O)n2nc(C)c3ccccc32)cc1	0	0	0	0	0
O=c1ccc2cc3c([nH]c4ccc(Br)cc43)oc-2c1O	0	0	11	0	0
COc1ccc(-c2nn(-c3ccccc3)cc2C(=O)NC(=S)NNC(=O)c2ccncc2)cc1	-4.6	0	0	0	0
CC1CCc2ccccc2N1C(=N)N(C)C (centres undefined)	0	0	0	0	0
Cc1ccc(-c2csc(Nc3ccc(C(=O)O)cc3)[n+]2Cc2ccccc2)cc1	0	0	9.1	0	0
COc1ccc(-c2noc3c2-c2nc(-c4ccc(C)cc4)sc2CC3)cc1	-4.64	0	0	0	0
CC(=O)c1ccc(N2CCN(C(=O)c3cc(-c4ccncc4)nc4ccc(Cl)cc34)CC2)cc1	0	0	0	-7.4	0
CCCC[N+](C)(C)CCC(=O)NC(C)(C)CS(=O)(=O)[O-]	0	0	0	0	0
N#Cc1c2ccc(O)cc2n2ccccc12	0	0	0	0	46
SMILES	MrgX1 antagonist	RGS4 inh	MrgX1 allo act	RGS4 pot	MrgX1 ag
CCCSc1ccc(C(=O)Nc2ccc(F)cc2F)cn1	0	0	0	0	0
Cc1ccc(N=C(NO)c2nonc2N)c(C)c1	0	0	0	0	0
CCCN(Cc1ccc(N(C)C)cc1)CC1CC1	0	0	0	0	0
COc1ccccc1C1=NNC(=Nc2cccc(S(=O)(=O)N(C)C)c2)SC1	-5	0	0	0	0
CCOC(=O)N1C2=NC(C(=O)OC)=C(C(=O)OC)[C@@H]3N(C)c4ccccc4[C@]23C[C@H]1C(=O)OC	0	0	0	0	0
O=C(O)c1ccc(N2CCc3ccccc32)c([N+](=O)[O-])c1	0	0	0	0	0
COc1ccc(Cl)cc1-n1c(C)cc(C=O)c1C	0	0	7.77	0	0
c1cncc(-c2nc(NCCCn3ccnc3)c3ccccc3n2)c1	0	0	0	-7	0
